# Data published in ChEMBL document CHEMBL1255303, “In vitro and in vivo antifungal activities of T-2307, a novel arylamidine” (2008).
# The source made the active and inactive calls. The rule behind the calls is not given here. Starred links: 1 amine or outer side, 2 acyl side, 3 side chain; linkers in the order of their positions; H or OH if unused. Positions of bridges follow the written chain, without caps; N, C: chain ends. Non-standard residues stand in square brackets, D forms with d. Residues, ends and D or L forms follow the SMILES beside them. *: point of attachment. hTyr(3S-OH,4S-OH,3'-OSO3H) = N[C@H](C(=O)O)[C@H](O)[C@@H](O)c1ccc(O)c(OS(=O)(=O)O)c1; Orn(4R-OH,5R-OH) = O=C([C@H](C[C@@H](O)[C@@H](O)N[*:3])N[*:1])[*:2]; Pro(3S-OH,4S-Me) = C[C@H]1CN[C@H](C(=O)O)[C@H]1O; X1 = CCCCCOc1ccc(-c2cc(-c3ccc(C(=O)*)cc3)no2)cc1; Gln(3R-OH) = NC(=O)C[C@@H](O)[C@H](N)C(=O)O; Hyp = O=C(O)[C@@H]1C[C@@H](O)CN1
# Columns and labels:
# Candida albicans [1] = test: Antifungal activity against Candida albicans ATCC 10261 after 48 hrs by broth microdilution method; type: functional; settings: ATCC 10261, 48 h
# In short: (§1)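 CLSI M27-A2 (yeasts) / M38-A (moulds) broth microdilution in RPMI 1640 buffered to pH 7.0 with 0.165 M MOPS. Malassezia furfur got the same medium supplemented with glucose, bile salts, glycerol, glycerol monostearate and Tween 20. Final inoculum 0.65 × 10^3–2.5 × 10^3 CFU/ml for yeasts and 0.87 × 10^4–3.8 × 10^4 CFU/ml for filamentous fungi. Incubation at 35°C except M. racemosus and F. solani, which were held at 30°C.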
# Candida albicans [2] = test: Antifungal activity against Candida albicans ATCC 90028 after 48 hrs by broth microdilution method; type: functional; settings: ATCC 90028, 48 h; in short: as §1
# Candida albicans [3] = test: Antifungal activity against Candida albicans TIMM 1623 after 48 hrs by broth microdilution method; type: functional; settings: TIMM 1623, 48 h; in short: as §1
# Candida dubliniensis = test: Antifungal activity against Candida dubliniensis ATCC MYA-577 after 48 hrs by broth microdilution method; type: functional; settings: ATCC MYA-577, 48 h; in short: as §1
# Pichia kudriavzevii = test: Antifungal activity against Candida krusei IFO 0584 after 48 hrs by broth microdilution method; type: functional; settings: IFO 0584, 48 h; in short: as §1
# Candida tropicalis = test: Antifungal activity against Candida tropicalis IFO 1400 after 48 hrs by broth microdilution method; type: functional; settings: IFO 1400, 48 h; in short: as §1
# Cryptococcus neoformans = test: Antifungal activity against Cryptococcus neoformans TIMM 0354 after 72 hrs by broth microdilution method; type: functional; settings: TIMM 0354, 72 h
# In short: (§2)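 CLSI M27-A2 (yeasts) or M38-A (A. fumigatus) broth microdilution in RPMI 1640 buffered to pH 7.0 with 0.165 M MOPS. Final inocula were 0.65–2.5 × 10^3 CFU/ml for yeasts and 0.87–3.8 × 10^4 CFU/ml for filamentous fungi. Incubation was at 35°C for about 48 h (72 h for C. neoformans). MIC was the lowest concentration giving a prominent (~50%) turbidity drop versus growth control; amphotericin B required complete inhibition.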
# Malassezia furfur = test: Antifungal activity against Malassezia furfur NBRC 0656 after 48 hrs by broth microdilution method; type: functional; settings: NBRC 0656, 48 h; in short: as §1
# Saccharomyces cerevisiae = test: Antifungal activity against Saccharomyces cerevisiae ATCC 24657 after 48 hrs by broth microdilution method; type: functional; settings: ATCC 24657, 48 h; in short: as §1
# Trichosporon asahii = test: Antifungal activity against Trichosporon asahii JCM 2466 after 48 hrs by broth microdilution method; type: functional; settings: JCM 2466, 48 h; in short: as §1
# Aspergillus fumigatus [4] = test: Antifungal activity against Aspergillus fumigatus ATCC 16424 after 48 hrs by broth microdilution method; type: functional; settings: ATCC 16424, 48 h; in short: as §2
# Aspergillus fumigatus [5] = test: Antifungal activity against Aspergillus fumigatus IFM 49895 after 48 hrs by broth microdilution method; type: functional; settings: IFM 49895, 48 h; in short: as §1
# Aspergillus fumigatus [6] = test: Antifungal activity against Aspergillus fumigatus TIMM 0063 after 48 hrs by broth microdilution method; type: functional; settings: TIMM 0063, 48 h; in short: as §1
# Aspergillus nidulans = test: Antifungal activity against Aspergillus nidulans NBRC 33017 after 48 hrs by broth microdilution method; type: functional; settings: NBRC 33017, 48 h; in short: as §1
# Aspergillus niger = test: Antifungal activity against Aspergillus niger NBRC 33023 after 48 hrs by broth microdilution method; type: functional; settings: NBRC 33023, 48 h; in short: as §1
# Lichtheimia corymbifera = test: Antifungal activity against Absidia corymbifera NBRC 4009 after 24 hrs by broth microdilution method; type: functional; settings: NBRC 4009, 24 h; in short: as §1
# Mucor racemosus = test: Antifungal activity against Mucor racemosus NBRC5403 after 24 hrs by broth microdilution method; type: functional; settings: NBRC5403, 24 h
# Candida albicans [7] = test: Antifungal activity against Candida albicans ATCC 96901 after 47 hrs by broth microdilution method; type: functional; settings: ATCC 96901, 47 h
# In short: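 Fluconazole-resistant or susceptible-dose-dependent ATCC C. albicans strains were tested by CLSI M27-A2 broth microdilution in RPMI 1640–0.165 M MOPS, pH 7.0, with a final inoculum of 1.1–1.5 × 10^3 CFU/ml at 35°C for about 47 h. MIC was the lowest concentration with a prominent (~50%) turbidity decrease relative to growth control; amphotericin B was read at complete inhibition.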
# Candida albicans [8] = test: Antifungal activity against Candida albicans clinical isolates after 48 hrs by broth microdilution method; type: functional
# In short: (§3)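 Clinical isolates from Japanese hospitals or culture collections were tested by broth microdilution in RPMI 1640-MOPS. Inoculum was 0.57 × 10^3–2.5 × 10^3 CFU/ml for yeasts and 0.4 × 10^4–3.3 × 10^4 CFU/ml for filamentous fungi. Incubation was at 35°C for about 48 h, or 72 h where footnoted. Results were summarised as MIC range, MIC50 and MIC90.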
# [9] = tested on: Meyerozyma guilliermondii; test: Antifungal activity against Candida guilliermondii clinical isolates after 48 hrs by broth microdilution method; type: functional; in short: as §3
# Candida parapsilosis = test: Antifungal activity against Candida parapsilosis clinical isolates after 48 hrs by broth microdilution method; type: functional; settings: Lodderomyces parapsilosis
# In short: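 Japanese hospital Candida isolates were tested by CLSI M27-A2 broth microdilution in RPMI 1640–MOPS, pH 7.0, with inocula of 0.57–2.5 × 10^3 CFU/ml at 35°C for about 48 h. Inocula came from 24-h potato dextrose agar cultures. MIC was the lowest concentration with about 50% turbidity reduction versus growth control (complete inhibition for amphotericin B). Range, MIC50 and MIC90 were reported.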
# Aspergillus fumigatus [10] = test: Antifungal activity against Aspergillus fumigatus clinical isolates after 48 hrs by broth microdilution method; type: functional; in short: as §3
# Aspergillus fumigatus [11] = test: Antifungal activity against Aspergillus fumigatus IFM 46895 infected ICR mouse assessed as delay in mortality of mouse at 1 mg/kg after 6 days; type: functional, organism-based; parameters: dose 1 mg/kg
# In short: (§4)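 Male ICR mice, 4 weeks old and SPF, were made neutropenic with intraperitoneal cyclophosphamide. The schedule was 200 mg/kg on day −3 (day −4 for Cryptococcus) plus 100 mg/kg on day +1. Infection was by tail-vein injection of 0.2 ml suspension: C. albicans 3.0 × 10^4, C. neoformans 9.1 × 10^4, A. fumigatus conidia 8.4 × 10^4 CFU/mouse. Drugs were given subcutaneously once daily for 7 days from 2 h post-infection; controls received saline. Groups had 8–10 mice.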
# Candida albicans [12] = test: Antifungal activity against Candida albicans TIMM 1623 infected ICR mouse after 6 days; type: functional; settings: TIMM 1623, 144 h; in short: as §4
structure (smiles),measurement,setting,value
"CCCCCOc1ccc(-c2cc(-c3ccc(C(=O)N[C@H]4C[C@@H](O)[C@@H](O)NC(=O)[C@@H]5[C@@H](O)[C@@H](C)CN5C(=O)[C@H]([C@H](O)CC(N)=O)NC(=O)[C@H]([C@H](O)[C@@H](O)c5ccc(O)c(OS(=O)(=O)O)c5)NC(=O)[C@@H]5C[C@@H](O)CN5C(=O)[C@H]([C@@H](C)O)NC4=O)cc3)no2)cc1 [MICAFUNGIN] (X1-[Orn(4R-OH,5R-OH)]T[Hyp][hTyr(3S-OH,4S-OH,3'-OSO3H)][Gln(3R-OH)][Pro(3S-OH,4S-Me)]; lactam 1-C)",MFC,Candida albicans [1],0.25 mg/L
same,MIC,Candida albicans [1],0.0313 mg/L
same,MFC,Candida albicans [2],0.125 mg/L
same,MIC,Candida albicans [2],0.0313 mg/L
same,MFC,Candida albicans [3],4 mg/L
same,MIC,Candida albicans [3],0.0625 mg/L
same,MFC,Candida dubliniensis,8 mg/L
same,MIC,Candida dubliniensis,0.125 mg/L
same,MFC,Pichia kudriavzevii,0.25 mg/L
same,MIC,Pichia kudriavzevii,0.125 mg/L
same,MFC,Candida tropicalis,> 64 mg/L
same,MIC,Candida tropicalis,0.0625 mg/L
same,MFC,Cryptococcus neoformans,> 64 mg/L
same,MIC,Cryptococcus neoformans,> 64 mg/L
same,MFC,Malassezia furfur,> 64 mg/L
same,MIC,Malassezia furfur,> 64 mg/L
same,MFC,Saccharomyces cerevisiae,1 mg/L
same,MIC,Saccharomyces cerevisiae,0.5 mg/L
same,MFC,Trichosporon asahii,> 64 mg/L
same,MIC,Trichosporon asahii,> 64 mg/L
same,MFC,Aspergillus fumigatus [4],> 64 mg/L
same,MIC,Aspergillus fumigatus [4],0.0313 mg/L
same,MFC,Aspergillus fumigatus [5],> 64 mg/L
same,MIC,Aspergillus fumigatus [5],0.0313 mg/L
same,MFC,Aspergillus fumigatus [6],> 64 mg/L
same,MIC,Aspergillus fumigatus [6],0.0156 mg/L
same,MFC,Aspergillus nidulans,> 64 mg/L
same,MIC,Aspergillus nidulans,0.0313 mg/L
same,MFC,Aspergillus niger,> 64 mg/L
same,MIC,Aspergillus niger,0.0313 mg/L
same,MFC,Lichtheimia corymbifera,> 64 mg/L
same,MIC,Lichtheimia corymbifera,32 mg/L
same,MFC,Mucor racemosus,> 64 mg/L
same,MIC,Mucor racemosus,32 mg/L
same,MIC,Candida albicans [7],0.125 mg/L
same,MIC50,Candida albicans [8],0.0625 mg/L
same,MIC90,Candida albicans [8],0.125 mg/L
same,MIC50,[9],1 mg/L
same,MIC90,[9],1 mg/L
same,MIC50,Candida parapsilosis,2 mg/L
same,MIC90,Candida parapsilosis,4 mg/L
same,MIC,Aspergillus fumigatus [10],0.0313 mg/L
same,MIC50,Aspergillus fumigatus [10],0.0313 mg/L
same,MIC90,Aspergillus fumigatus [10],0.0313 mg/L
same,Activity,Aspergillus fumigatus [11],Active
same,ED50,Candida albicans [12],0.182 mg/kg
